Experimental data: publication PMC8496415 (Translational Vision Science & Technology, 2021)

Experiments:
Long Evans rat eyes = assay: Clinical examination, OCT imaging and ERG after 28-day once-daily eye drop; format: in vivo
rat eyes = assay: Histology and immunohistochemistry; format: in vivo; details: once-daily 10% eye drop, 14 and 28 days
Summary of the method: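 Rats received 5 µL of 10% test compound drops once daily in one eye, PBS in the other. Eyes were taken at days 14 and 28, fixed overnight in 4% paraformaldehyde at 4°C, frozen and cut into 12 µm sections. Stains: H&E; cleaved caspase-3 (5% BSA block, primary 1:200 2 h, Alexa 488 secondary 1:400 1 h, DAPI) with caspase-3+ DAPI+ cells scored; TUNEL with DNase I-treated positive control. Mean ± SEM, two-way ANOVA/Sidak.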

[1] = Maximum solubility / achievable concentration in solution; format: physicochemical
axial elongation = details: topical, chick; ref 25 (Thomson et al.); cited from earlier work
[2] = rat, once-daily 10% eye drop, 14 and 28 days

Rat behavior (activity levels, aggression, feeding pattern, weight gain) (Long Evans rat eyes; 28-day once-daily topical 10%) | Maximum solubility ([1]; PBS, pH 7.4) [%] | Maximum concentration achievable ([1]; distilled water) [%] | SMILES | ERG A- and B-wave amplitude vs control eyes (Long Evans rat eyes; [2]) | OCT retinal structure (Long Evans rat eyes; [2]) | Hematoxylin and eosin staining of retina (inflammation) (rat eyes) | Number of cleaved caspase-3+ DAPI+ cells vs control (apoptosis) (rat eyes) | TUNEL staining (apoptosis) (rat eyes) | EC50 for a reduction of axial elongation (axial elongation) [%]
no obvious changes in rat behavior | 10 |  | CCOC(=O)[C@@H](N)Cc1ccc(O)c(O)c1 [etilevodopa] | no statistically significant difference in A- or B-wave amplitudes | did not demonstrate any qualitative structural changes | no infiltration of inflammatory cells, fibrosis or morphological changes | no statistically significant change | no TUNEL^+ DAPI^+ cells observed | 
 |  | 0.5 | N[C@@H](Cc1ccc(O)c(O)c1)C(=O)O [levodopa] |  |  |  |  |  | 0.05
